F508del corr: CFTR F508del correction in bronchial cells; 350,000 compounds, 0.36% hits; CFBE cells, YFP halide quenching; stimulated with forskolin plus potentiator P3; % fluorescence drop versus neutral controls; AID 720511; activity (quench increase), % at 7.58 µM;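 active = mean added fluorescence quench of at least 8% versus neutral control, with both replicates also reaching 8%; inconclusive = only one of the mean or replicate conditions met; inactive = mean below 8% and not both replicates reaching 8%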;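 note: cells transiently co-express mutant CFTR-F508del with the halide-sensitive YFP; corrector assay measuring rescue of mutant channel to the surface after 24 h compound exposure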
Ecoli rRNA inh: selective bacterial rRNA inhibition in E. coli; E. coli WT GFP vs humanized-ribosome RFP mutants, fluorescence, 24 h; active compounds read low; DMSO median 0, no signal -100; GFP signal change (wild-type ribosome), % (concentration not given with the values); 350,000 compounds, 1.6% hits; AID 720706;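 active = significant combined selectivity score with lowered wild-type GFP, culture density cut under 30%, mutant RFP and density less affected; inactive = any of these conditions unmet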
miR-122 sensor: blocks miR-122 activity in Huh7 sensor cells; Huh7 miR-122 Renilla luciferase sensor, 48 h; neutral wells = 0, positive control = 100; activation (reporter increase), % at 12.5 µM; 340,000 compounds, 0.3% hits; AID 602342;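 active = mean replicate activation score at least 90 and every replicate individually at or above 90; inconclusive = only one of the two criteria met; inactive = neither criterion met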;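 note: higher luciferase means less miR-122 activity so hits act as miR-122 inhibitors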
Env fusion inh: inhibitors of HIV Env-mediated cell fusion | HeLa-JRFL Env/CEM21 cell fusion, luciferase | inhibition, % at 12.3 µM | 360,000 compounds, 1.1% hits | AID 651610;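 active = mean replicate inhibition score of at least 50 and every replicate individually at or above 50; inconclusive = only one of the two criteria met; inactive = mean below 50 and not all replicates reaching 50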;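 note: 0% = plate neutral controls and 100% = maraviroc near 300 nM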
GSIS activator: GLuc luminescence reporter in INS-1E cells, primary screen for activators of glucose-dependent secretion of insulin. INS-1E GLuc reporter insulin secretion, 2-3 h. activation, % at 16.6 µM. 370,000 compounds, 0.61% hits;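 active = lowest replicate activation of at least 40%, so every replicate reaches that level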;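 note: 0% = median of neutral control wells and 100% = median of IBMX positive control wells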
Cneo AK release: causes C. neoformans cell lysis | adenylate kinase release luminescence, 4 h; normalised: neutral wells 0, clomiphene wells 100 | lysis activity, % at 15 µM | 360,000 compounds, 0.2% hits;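 active = mean lysis activity across replicates of at least 80%, whatever share of replicates individually reach that level; inactive = mean lysis activity below 80%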
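Assay system: Cryptococcus neoformans yeast cells / Dosing: single-point compound dose / Timing: 4 h at 37 °C static, read 1 h later / Measured by: luminescence of released adenylate kinase using an AK detection reagent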
AID977621: wild-type E. coli growth inhibition versus H69 humanized strain – H69 mutant RFP, wild-type GFP, cherry-pick, dose response | shares compounds with Ecoli rRNA inh | fluorescence, 24 h | activity change, negative = inhibition at 50 µM | 1,900 tested, under 10 active | AID 977621;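 active = Wild-type ribosome reporter drop at least double the humanized mutant ribosome reporter drop, growth loss under a set limit; inconclusive = no clear call, values can overlap the other calls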;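 note: wild-type GFP and H69 mutant RFP strains grown together 50/50 in each well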
AID977628: growth of wild-type and h24-humanized E. coli strains – h24 mutant RFP vs wild-type GFP, cherry-pick, dose response; E. coli WT GFP strain growth, fluorescence, 24 h; AID 977628; 1,900 tested, under 10 active; shares compounds with Ecoli rRNA inh; activity change, negative = inhibition at 50 µM;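 active = compound lowering the normal-ribosome reporter at least twice as much as the humanized-ribosome reporter, growth loss under a set limit; inconclusive = no clear call, values can overlap the other calls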;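 note: wild-type GFP and h24 humanized RFP strains co-cultured 1 to 1 per well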
Active calls of the source: *; ? = inconclusive; / = no result given; [ ] = dose if it differs, or a comment. Rows were chosen to be rich in hits. Some 3.1% of all compounds tested hit in one or more screens of this group.

SMILES	F508del corr	Ecoli rRNA inh	miR-122 sensor	Env fusion inh	GSIS activator	Cneo AK release	AID977621	AID977628
C=CCN(c1ccccc1)S(=O)(=O)c1cccc2cccnc12	1.4	-24.2*	10.2	1.5	-13.4	/	2.26	/
COC(=O)[C@]1(Sc2ccc(C)cc2)CC(=O)N[C@@H]1c1ccccc1	-1.6	-21.1*	/	-0.2	-9.8	/	-6.43	?
CCN(CC(=O)Nc1cccc(C#N)c1)CC(=O)Nc1cccc(OC)c1	1.1	-22.5*	3.6	2.0	-14.6	3.9	-3.5	/
O=[N+]([O-])c1cccc(COc2ccc(CN3CCOCC3)cc2)c1	-0.6	-17.4*	-1.6	-86.3	18.2	-2.7	-4.98	-8.77
COc1ccccc1S(=O)(=O)N[C@@H]1CC[C@H](CC(=O)N2CCN(C)CC2)O[C@H]1CO	-2.0	2.8	10.5[16.7 µM]	7.5[16.7 µM]	16.8	54.6	/	/
C[C@H]1CN([C@@H](C)CO)C(=O)c2cc(C#CC3CCCCC3)cnc2O[C@@H]1CN(C)S(=O)(=O)c1ccc(F)cc1	3.9	1.1	-3.4[16.7 µM]	1.7[16.7 µM]	-16.8	0.0	/	/
C[C@@H]1CCCCO[C@H](CN(C)C)[C@@H](C)CN([C@H](C)CO)C(=O)c2cc(NC(=O)Nc3ccccc3)ccc2O1	1.9	5.3	2.1[16.7 µM]	4.6[16.7 µM]	13.8	/	/	/
Cc1noc(C)c1NC(=O)Nc1ccc2c(c1)C(=O)N([C@@H](C)CO)C[C@@H](C)[C@@H](CN(C)C(=O)C1CCCCC1)OCCCC[C@@H](C)O2	-0.1	-1.1	1.7[16.7 µM]	-176.9[16.7 µM]	10.3	0.5	/	/
COc1ccc(C(=O)n2cnc3ccccc32)cc1[N+](=O)[O-]	-1.5	-27.1*	5.1	-19.2	0.3	5.7	5.43	4.37
O=C(COC(=O)C1CC2C=CC1C2)NCCc1ccccc1 (centres undefined)	0.3	-21.1*	-5.3	7.2	1.1	-3.2	-20.1	-8.43
Cc1ccccc1NS(=O)(=O)c1cc(C(=O)NCCC2=CCCCC2)ccc1C	-0.7	-17.1*	30.1	/	-13.8	20.2	-1.95	?
Cc1ccccc1S(=O)(=O)N1C[C@H]2CON(C)[C@H]2C[C@H]1c1cccc(-c2ccc(C#N)cc2)c1	0.6	-18.4*	-3.4	-57.9	2.1	-0.3	?	/
C=C1c2cc3c(cc2NC(=S)N1Cc1ccccc1)OCO3	-1.5	-27.0*	-0.1	-1.5	-5.3	4.3	-7.9	-3.83
CC(CCC(=O)O)C1CCC2C3CCC4C[C@H](O)CCC4(C)C3CC(=O)C12C (some centres undefined)	-1.6	-3.7	5.7	19.8	3.6	2.0	/	/
COc1ccc(C(=Cc2ccccc2)C(=O)O)cc1	1.2	-1.9	/	-2.5	/	-0.5	/	/
CO[C@H]1CN(C)C(=O)c2cc(NC(=O)c3cccc(F)c3)ccc2OC[C@H](C)N(CC2CC2)C[C@H]1C	1.7	-2.3	/	/	1.1	1.1	/	/
O=C(NC(=S)N1CCc2ccccc21)c1ccccc1Br	1.8	/	-4.3	-13.3	10.8	4.4	/	/
O=C(Nc1cccc(Cl)c1)N1C[C@H]2[C@@H](c3ccccc31)[C@H](CO)N2CC1CCOCC1	1.2	-16.4	-28.6[16.7 µM]	/	-5.3	-15.0	/	/
C[C@@H]1CN([C@H](C)CO)C(=O)Cc2cc(NC(=O)NC3CCCCC3)ccc2O[C@H]1CN(C)Cc1ccc2c(c1)OCO2	1.9	/	-6.1[16.7 µM]	/	/	46.7	/	/
O=C(COC(=O)Cn1cnc2ccccc2c1=O)NCc1ccccc1	0.4	3.5	-3.4	-20.5	26.2	0.0	/	/
O=C(C[C@@H]1CC[C@@H]2[C@H](COC[C@@H](O)CN2Cc2cccc(F)c2)O1)NCCc1ccncc1	-1.9	3.9	-10.5[16.7 µM]	/	-3.9	-0.3	/	/
